Columns and labels:
[1] = test system: CCD-18Co; test: Cytotoxicity against human CCD-18Co cells assessed as reduction in cell viability after 72 hrs by MTT assay; assay type: cell-based
How it was run: (§1)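 Cells seeded at 5000/well and precultured 1 day. HCT116 grown in McCoy's 5A + 10% FBS; SW620 and HEK293 in DMEM + 10% FBS; CCD18Co in DMEM + 15% FBS. Compounds from 0.1 M DMSO stocks were tested at 10^-10 to 10^-4 mol/L in sixplicate: HCT116 and HEK293 for 48 h, SW620 and CCD18Co for 72 h, at 37 °C, 5% CO2. MTT (5 mg/mL) added for 4 h, then A570 read; IC50 estimated.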

[2] = Drug uptake in BALB/c nude mouse xenografted with human HCT-116 cells assessed as drug level in lung at 5 mg/kg, iv measured up to 24 hrs by LC-MS/MS analysis; assay type: ADME, organism-based; conditions: in vivo
How it was run: (§2)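 Male BALB/c nude mice bearing s.c. HCT116 tumours (200-300 mm3), 20 per group. Single tail-vein dose of 5 mg/kg. Five mice per group killed at 0.5, 4, 8 and 24 h and heart-perfused with PBS. Tissues homogenized in saline (4 µL/mg) and precipitated with methanol containing paclitaxel internal standard. Prodrug, released DTX and free DTX measured by LC-MS/MS.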

[3] = Apparent volume of distribution in Sprague-Dawley rat at 5 mg/kg, iv measured up to 72 hrs by LC-MS/MS analysis; assay type: ADME, organism-based; conditions: in vivo, read-out: Vz
How it was run: (§3)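 Male SD rats (180-200 g), fasted 12 h with free water, n = 3 per group. Single tail-vein dose of 5 mg/kg in 0.5% DMSO/5% castor oil/5% ethanol/89.5% saline. Retro-orbital blood drawn 0.083-72 h with heparin. Plasma protein-precipitated with methanol containing paclitaxel internal standard, then analysed by LC-MS/MS. Parameters from non-compartmental analysis, mean ± SD. For the DTX group, parameters were calculated after converting dose to the molar equivalent of the prodrug.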

[4] = Drug uptake in BALB/c nude mouse xenografted with human HCT-116 cells assessed as drug level in kidney at 5 mg/kg, iv measured up to 24 hrs by LC-MS/MS analysis; assay type: ADME, organism-based; conditions: in vivo; how it was run: as §2
[5] = Toxicity in BALB/c nude mouse xenografted with human HCT-116 cells assessed as reduction in body weight at 5 mg/kg, ip administered once for every 7 days for 14 days relative to control; assay type: organism-based; design: scale not given: the % may be the effect or the level left; conditions: in vivo, 336 h, time 14 day
How it was run: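 HCT116 s.c. xenografts in male BALB/c nude mice, n = 6 per group. Dosing was ip once every 7 days for 2 weeks in DMSO/castor oil/ethanol/saline; vehicle controls got solvent. Body weight recorded every other day or every three days. Weight loss taken at day 14. Mean ± SD.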

[6] = test system: HCT-116; test: Antitumour activity against human HCT-116 cells xenografted in BALB/c nude mouse assessed as tumour growth inhibition at 5 mg/kg, ip administered once for every 7 days for 14 days relative to control; assay type: functional; conditions: HCT-116, ip, 336 h, time 14 day, read-out: TGI
How it was run: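 Male BALB/c nude mice received s.c. HCT116 cells (2 × 10^6 in 0.2 mL PBS). Once tumours reached 100-200 mm3, mice were randomized into groups of six. Dosing was ip, 0.1 mL/10 g, once every 7 days, in DMSO 0.5%/castor oil 5%/ethanol 5%/saline 89.5%; vehicle controls got solvent. Caliper volume V = L×W²×0.52 read every 2-3 days. Tumours excised and weighed on day 14.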

[7] = test system: HCT-116; test: Cytotoxicity against human HCT-116 cells assessed as reduction in cell viability after 48 hrs by MTT assay; assay type: functional, cell-based; conditions: HCT-116, 48 h; how it was run: as §1
[8] = Toxicity in ip dosed Kunming mouse measured for 14 days; assay type: organism-based; conditions: in vivo, time 14 day
How it was run: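 Healthy Kunming mice of both sexes, 20 ± 2 g, randomised into 5 groups of 10 matched for weight and size. Compound given once intraperitoneally at 400, 300, 250 or 150 mg/kg in formulation solvent (0.5% DMSO, 5% castor oil, 5% ethanol, 89.5% saline), 0.1 mL per 10 g; vehicle controls received solvent. Deaths recorded daily for 14 days; LD50 by Bliss method.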

[9] = AUC (0 to infinity) in Sprague-Dawley rat at 5 mg/kg, iv measured up to 72 hrs by LC-MS/MS analysis; assay type: ADME, organism-based; design: route intravenous, dose 5 mg/kg, time <=72; conditions: in vivo, 72 h; how it was run: as §3
[10] = test system: SW-620; test: Cytotoxicity against human SW-620 cells assessed as reduction in cell viability after 72 hrs by MTT assay; assay type: functional, cell-based; conditions: SW-620, 72 h; how it was run: as §1
[11] = MRT (0 to infinity) in Sprague-Dawley rat at 5 mg/kg, iv measured up to 72 hrs by LC-MS/MS analysis; assay type: ADME, organism-based; conditions: in vivo; how it was run: as §3
[12] = Half life in Sprague-Dawley rat at 5 mg/kg, iv measured up to 72 hrs by LC-MS/MS analysis; assay type: ADME, organism-based; conditions: in vivo; how it was run: as §3
[13] = Drug uptake in BALB/c nude mouse xenografted with human HCT-116 cells assessed as drug level in tumour at 5 mg/kg, iv measured up to 24 hrs by LC-MS/MS analysis; assay type: ADME, organism-based, Neoplasm; conditions: in vivo; how it was run: as §2
[14] = Toxicity in BALB/c nude mouse xenografted with human HCT-116 cells assessed as disordered myocardial fiber in heart at 5 mg/kg, ip administered once for every 7 days for 14 days by H and E staining based assay; assay type: organism-based; conditions: in vivo, 336 h, time 14 day
How it was run: (§4)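 At the end of the 14-day ip xenograft study (HCT116, BALB/c nude), heart and liver were collected from vehicle and molar-equivalent dose groups. Tissues fixed in 10% formalin in PBS and stained with H&E. Liver examined at 400×, heart at 100×.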

[15] = Toxicity in BALB/c nude mouse xenografted with human HCT-116 cells assessed as concentrated nucleus in liver at 5 mg/kg, ip administered once for every 7 days for 14 days by H and E staining based assay; assay type: organism-based; conditions: in vivo, 336 h, time 14 day; how it was run: as §4
[16] = AUC (0 to t) in Sprague-Dawley rat at 5 mg/kg, iv measured up to 72 hrs by LC-MS/MS analysis; assay type: ADME, organism-based; design: route intravenous, dose 5 mg/kg, time <=72; conditions: in vivo; how it was run: as §3
[17] = Drug uptake in BALB/c nude mouse xenografted with human HCT-116 cells assessed as drug level in liver at 5 mg/kg, iv measured up to 24 hrs by LC-MS/MS analysis; assay type: ADME, organism-based; conditions: in vivo; how it was run: as §2
[18] = Apparent clearance in Sprague-Dawley rat at 5 mg/kg, iv measured up to 72 hrs by LC-MS/MS analysis; assay type: ADME, organism-based; conditions: in vivo, 5 mg/kg, 72 h; how it was run: as §3
[19] = Toxicity in BALB/c nude mouse xenografted with human HCT-116 cells assessed as inflammatory cell invasion in heart at 5 mg/kg, ip administered once for every 7 days for 14 days by H and E staining based assay; assay type: organism-based; conditions: in vivo, 336 h, time 14 day; how it was run: as §4
[20] = Drug uptake in BALB/c nude mouse xenografted with human HCT-116 cells assessed as drug level in heart at 5 mg/kg, iv measured up to 24 hrs by LC-MS/MS analysis; assay type: ADME, organism-based; conditions: in vivo; how it was run: as §2
[21] = Drug uptake in BALB/c nude mouse xenografted with human HCT-116 cells assessed as drug level in spleen at 5 mg/kg, iv measured up to 24 hrs by LC-MS/MS analysis; assay type: ADME, organism-based; conditions: in vivo; how it was run: as §2
[22] = test system: HEK293; test: Cytotoxicity against HEK293 cells assessed as reduction in cell viability after 48 hrs by MTT assay; assay type: cell-based; conditions: Homo sapiens, HEK293, 48 h; how it was run: as §1

**Q.** Which IC50 [1] does the source give for `CC(=O)O[C@@]12CO[C@@H]1C[C@H](O)[C@@]1(C)C(=O)[C@H](O)C3=C(C)[C@@H](OC(=O)[C@H](O)[C@@H](NC(=O)OC(C)(C)C)c4ccccc4)C[C@@](O)([C@@H](OC(=O)c4ccccc4)[C@H]21)C3(C)C` [DOCETAXEL ANHYDROUS] here?
**A.** Its IC50 is 117 µM.

**Q.** What about the Drug uptake [2] of the same compound?
**A.** Its Drug uptake is “Active”.

**Q.** What about the Vd [3] of the same compound?
**A.** Its Vd is 22.6 L/kg.

**Q.** And the Drug uptake [4]?
**A.** The Drug uptake was “Active”.

**Q.** And the Activity [5]?
**A.** The Activity was 13%.

**Q.** And the inhibition in vivo at 5 mg/kg [6]?
**A.** The inhibition in vivo at 5 mg/kg was 42.7%.

**Q.** And the IC50 [7]?
**A.** Its IC50 is 0.0035 µM.

**Q.** And the LD50 at 336 h [8]?
**A.** The LD50 at 336 h was 74.1 mg/kg.

**Q.** And the AUC [9]?
**A.** The AUC was 867 ng·h/mL.

**Q.** And the IC50 [10]?
**A.** The IC50 was 0.02 µM.

**Q.** What about the MRT inf [11] of the same compound?
**A.** The MRT inf was 3.76 h.

**Q.** What about the half-life [12] of the same compound?
**A.** Its half-life is 5.75 h.

**Q.** And the Drug uptake [13]?
**A.** The Drug uptake was “Active”.

**Q.** What about the Activity [14] of the same compound?
**A.** Its Activity is “Toxic”.

**Q.** And the Activity [15]?
**A.** Its Activity is “Toxic”.

**Q.** What about the AUC(0-t) at 72 h [16] of the same compound?
**A.** Its AUC(0-t) at 72 h is 930 ng·h/mL.

**Q.** What about the Drug uptake [17] of the same compound?
**A.** The Drug uptake was “Active”.

**Q.** And the “CL(app)” value [18]?
**A.** Its value is 46 mL/min/kg.

**Q.** And the Activity [19]?
**A.** The Activity was “Toxic”.

**Q.** What about the Drug uptake [20] of the same compound?
**A.** Its Drug uptake is “Active”.

**Q.** And the Drug uptake [21]?
**A.** Its Drug uptake is “Active”.

**Q.** And the IC50 [22]?
**A.** The IC50 was 19.7 µM.

— ChEMBL document CHEMBL4680238, “Novel octapeptide-DTX prodrugs targeting MMP-7 as effective agents for the treatment of colorectal cancer with lower systemic toxicity” (Eur J Med Chem, 2020)
